Rows were chosen to be rich in hits. Some 4.8% of all compounds tested hit in one or more screens of this group.
APP 5'UTR act: activators of APP 5'UTR luciferase reporter, primary screen, SH-SY5Y cells. SH-SY5Y APP 5'UTR luciferase reporter, luminescence; zero percent = DMSO vehicle wells. activation, % at 2 µM. 190,000 tested, 1% active. AID 1276, 2008;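 active means activation above a set limit, based on mean plus 3 SD of controls, cut at about 140% in these data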
FLuc inh counter: firefly luciferase enzyme inhibitors, primary screen, artefact control for luciferase-based inhibitor screens, biochemical, luminescence, ATPLite; Luciferin 4-monooxygenase (Photinus pyralis), P08659; 10 min; inhibition, % at 10 µM; 200,000 tested, 1.5% active; AID 1006, 2008;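 active means inhibition above about 50% when tested at 10 µM, limit read from the data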
Target sequence (P08659 whole entry, looked up): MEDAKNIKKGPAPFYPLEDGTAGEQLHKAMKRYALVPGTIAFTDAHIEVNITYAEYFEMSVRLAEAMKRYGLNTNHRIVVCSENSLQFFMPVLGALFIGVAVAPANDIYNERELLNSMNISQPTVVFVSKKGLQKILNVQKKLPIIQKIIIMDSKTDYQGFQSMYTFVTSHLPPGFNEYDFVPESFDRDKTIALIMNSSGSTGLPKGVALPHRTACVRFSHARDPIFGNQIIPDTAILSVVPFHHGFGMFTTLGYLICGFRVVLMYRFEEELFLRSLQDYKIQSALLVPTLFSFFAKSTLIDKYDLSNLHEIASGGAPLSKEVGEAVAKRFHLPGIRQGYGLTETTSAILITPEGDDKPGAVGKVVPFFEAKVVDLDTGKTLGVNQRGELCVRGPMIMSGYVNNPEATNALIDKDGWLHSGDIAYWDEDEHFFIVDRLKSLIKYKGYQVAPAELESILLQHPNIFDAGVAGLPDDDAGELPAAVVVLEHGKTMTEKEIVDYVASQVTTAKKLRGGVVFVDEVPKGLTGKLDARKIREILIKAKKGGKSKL
NF-kB expr up: activators of NF-kB expression in neurons, primary screen, cell-based, HTS | human neuronal cells, NF-kB reporter expression; active compounds read high | fold change at 12.5 µM | 190,000 tested, 1.6% active; in the data active means fold change above about 3.3
APP 5UTR inh: inhibitors of APP translation via 5'UTR reporter, primary screen, APP 5'UTR luciferase, SH-SY5Y cells | SH-SY5Y APP 5'UTR-luciferase reporter, luminescence | inhibition, % at 2 µM | 190,000 tested, 0.82% active;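 active means inhibition above a set limit, derived from the sample mean plus 3 SD, cut at about 45% in these data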
STAT1 activator: STAT1 signaling activators, primary screen, cell-based, HTS, luciferase reporter; activation (% of control), % at 5.5 µM; NIH 3T3 STAT1-luciferase reporter, IFN-gamma, luminescence; 100% = IFN-gamma alone, no compound; 200,000 tested, 2.6% active; AID 932, 2007;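 active means activation above the screen-wide mean activation plus 3 SD, cut at about 130% in these data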;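 further: raw ratio to IFN-gamma control signal so 100% means no change and 0% no light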
FLuc stim CS: FLuc activators, initial screening, artefact control for FLuc-dependent activation tests, biochemical, ATPlite luminescence | Luciferin 4-monooxygenase (Photinus pyralis), P08659 | ATPlite luciferase biochemical, 10 min; 0 = ATP-free wells, 1 = DMSO control | activation factor at 10 µM | 200,000 tested, under 10 active;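 active means luciferase activation factor, scaled between plate controls, of at least 2 with compound at 10 µM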
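Material: Luciferase/luciferin reagent mix; Doses: test compounds dosed from 2 mM stocks in 100% DMSO; Schedule: 10 min incubation after luciferase reagent addition, room temperature; Measured by: luminescence from luciferase reaction; Read-out: luminescence gain marking luciferase activators.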
Numbers without * were called inactive; nt = no result shown.

SMILES | APP 5'UTR act | FLuc inh counter | NF-kB expr up | APP 5UTR inh | STAT1 activator | FLuc stim CS
Nc1ccc2c(c1)C/C(=C/c1ccco1)C2=O | 189* | 87* | 1 | -189 | 210* | 0.1
O=C(NCCSc1ccccn1)c1ccc(Cl)cc1Cl | 120 | 29 | 4.5* | -120 | 125 | 0.7
CC(=O)Nc1ccc(S(=O)(=O)Nc2cccc(-c3csc(C)n3)c2)cc1 | 1 | -10 | nt | -2 | 87 | 1.1
Cc1cc(=O)n2[nH]c(-c3ccc(Cl)cc3)cc2n1 | 24 | 32 | 2.7 | -24 | 143* | 0.7
CCOc1ccc(NC(=O)c2ccc(CC)s2)c([N+](=O)[O-])c1 | 79 | 2 | 1.8 | -79 | 133* | 1
O=C(CN1CCCCCC1)Nc1cccc([N+](=O)[O-])c1 | 13 | -6 | 1.1 | -13 | 106 | 1.1
O=C(c1ccccc1)c1cc2ccccc2o1 | 47 | 12 | 2.2 | -47 | 131* | 0.9
CN1CCN(c2ccc(NC(=O)c3ccc4c(c3)OCCO4)cc2)CC1 | 141* | 47 | 1.6 | -141 | 132* | 0.5
NC(=O)C1(N2CCCCC2)CCN(c2ccc3nnc(-c4ccccc4)n3n2)CC1 | -3 | -8 | 0.78 | 3 | 104 | 1.1
O=C(NC1=NCCS1)c1cccs1 | 19 | -4 | 1.1 | -19 | 98 | 1
CCCc1ccc(C(=O)/C=C/N(C)C)cc1 | 92 | 74* | 2.1 | -92 | 126 | 0.3
CC(C)CC(=O)Nc1ccc(C(=O)Nc2cccc(O)c2)cc1 | 68 | 22 | 2 | -68 | 132* | 0.8
Cc1cc(N/N=C/c2ccc(O)cc2O)nc(-n2nc(C)cc2C)n1 | -53 | 5 | 0.86 | 53* | 103 | 0.9
Cc1ccc(C(=O)c2ccc(C)cc2)cc1 | 18 | 11 | 1 | -18 | 114 | 0.9
O=c1cc(N2CCCCCC2)[nH]c(=O)n1-c1ccccc1Cl | 17 | 2 | 1.1 | -17 | 114 | 1
COc1ccc(-c2cc(C(=O)c3c(N)n(C)c(=O)n(C)c3=O)c3ccccc3n2)cc1OC | 11 | 62* | 1.2 | -11 | 111 | 0.4
Cc1cccc(N=C2NN=C(c3c(C)[nH]c4ccccc34)CS2)c1 | 22 | -7 | 1.2 | -22 | 94 | 1.1
O=C(O)c1cc(-c2ccc3c(c2)OCCO3)n[nH]1 | 6 | 40 | 0.99 | -6 | 101 | 0.6
CCc1cccc(N=c2c([N+](=O)[O-])nn(-c3ccc(Cl)cc3)n2O)c1 | 10 | -3 | 4.9* | -10 | 100 | 1
Cc1ccccc1C(=O)c1c[nH]c(C(=O)NCCc2ccccn2)c1 | 8 | -5 | 1.1 | -8 | 101 | 1
CC(=O)Oc1ccc2c(=O)c(-c3nc4ccccc4s3)coc2c1 | 196* | 80* | 2.9 | -196 | 108 | 0.2
Cc1cccc(-n2ncc3c(N4CC(C)CC(C)C4)ncnc32)c1 (stereo not given) | nt | 19 | 2.3 | nt | 133* | 0.8
O=C(COc1ccccc1Cl)NCc1ccncc1 | -17 | 2 | 1.3 | 17 | 100 | 1
CCC(=O)c1c(NC(C)C)cc(C)oc1=O | 10 | 2 | 1.1 | -10 | 88 | 1
Cc1ccccc1OCc1csc(N)n1 | -2 | -2 | 1.2 | 2 | 104 | 1
SMILES | APP 5'UTR act | FLuc inh counter | NF-kB expr up | APP 5UTR inh | STAT1 activator | FLuc stim CS
CCCOc1ccc(-c2cn3ccccc3n2)cc1[N+](=O)[O-] | 142* | 78* | 4.1* | -142 | 120 | 0.2
CC(NC(=O)c1ccccc1NC(=O)CSc1nnnn1C)c1ccccc1 (stereo not given) | 12 | -2 | 0.93 | -12 | 103 | 1
Cc1ccc(S(=O)(=O)N(Cc2ccc(Cl)cc2)c2ccccc2C(=O)NCc2ccco2)cc1 | 1 | -4 | 0.65 | -1 | 101 | 1
Cc1c(C(=O)O)cccc1-c1ccc(/C=C2/NC(=O)N(c3ccccc3)C2=O)o1 | 42 | 0 | 1.6 | -42 | 131* | 1
CCOC(=O)c1c(C)[nH]c(N=Nc2ccccc2)c1C | 63 | -1 | 3.5* | -63 | 127 | 1
COC(=O)c1ccc(COC(=O)CCC(=O)c2cccs2)cc1 | 11 | -2 | 1.7 | -11 | 119 | 1
N#C/C(=C\c1ccccc1C(F)(F)F)C(=O)Nc1ccccc1 | 12 | -7 | 1.2 | -12 | 103 | 1.1
O=C(/C=C/c1ccc(Cl)c(Cl)c1)NC1=NCCS1 | 25 | 3 | 1.6 | -25 | 134* | 1
CCOc1cccc(/C=N/Nc2ccc(S(=O)(=O)N(CC)CC)cn2)c1O | -83 | -2 | 1.6 | 83* | 105 | 1
O=c1c2c3c(sc2nc2n1CCCCC2)CCCC3 | 70 | 8 | 4.1* | -70 | 143* | 0.9
Fc1ccc(Nc2nc3ccccc3s2)cc1 | 107 | 9 | 3.3* | -107 | 146* | 0.9
CN1/C(=C\C(=O)c2cccs2)C(C)(C)c2ccccc21 | -2 | -7 | 1.1 | 2 | 127 | 1.1
COc1cccc(-c2noc(-c3cccs3)n2)c1 | 114 | 50* | 8.4* | -114 | 139* | 0.5
Cc1ccccc1Nc1nc2ccccc2s1 | 89 | 28 | 5.6* | -89 | 143* | 0.7
O=C1CC(c2ccc(O)cc2)Oc2cc(O)cc(O)c21 (stereo not given) | 6 | -3 | 1.2 | -6 | 104 | 1
CCCOc1ccc(C(=O)Nc2ccccc2[N+](=O)[O-])cc1 | 114 | nt | nt | -114 | 140* | nt
CCNC(=S)Nc1ccc(N2CCCCC2)cc1 | 45 | 2 | 1.1 | -45 | 116 | 1
Nc1ccccc1C(=O)N=Nc1[nH]c(N)c2ccccc12 | 54 | 79* | 2.3 | -54 | 111 | 0.2
COc1ccc2oc(=Nc3cc(F)ccc3F)c(C(N)=O)cc2c1 | -13 | -4 | 1.1 | 13 | 131* | 1
Cc1ccc(C)c(N2CCN(C(=O)c3csc4ccccc34)CC2)c1 | 8 | -4 | 0.82 | -8 | 104 | 1
Cc1csc(=N)n1-c1ccc(Cl)cc1 | 35 | 11 | 2.1 | -35 | 137* | 0.9
O=C(NNC(=O)[C@@H]1CCCC[C@@H]1C(=O)O)c1cccs1 | 33 | -2 | 1.5 | -33 | 114 | 1
COc1ccc(-c2nc(C(N)=O)c3[nH]c(=O)n(-c4cccc(Cl)c4)c3n2)cc1OC | 2 | -3 | 0.78 | -2 | 103 | 1
